Key:
[1] = Clearance in male Wistar Han rats at 2 mg/kg, iv administered post overnight fasting measured upto 24 hrs by LC-MS/MS analysis; format: ADME, organism-based; conditions: rat, in vivo
In short: (§1)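 Overnight-fasted male Wistar Han rats or Beagle dogs, two animals per group, 24 h study. IV in 60% PEG200 (rat 2 mg/kg, dog 1 mg/kg). PO in 10% Tween (rat 10 mg/kg, dog 5 mg/kg). Blood sampled up to 24 h, plasma separated by centrifugation, and drug measured by LC/MS. MRT reported for the IV route.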

[2] = Oral bioavailability in male Wistar Han rat at 10 mg/kg post overnight fasting measured upto 24 hrs by LC-MS/MS analysis; format: ADME, organism-based; conditions: in vivo; in short: as §1
[3] = Half-life in male Wistar Han rats at 2 mg/kg, iv administered post overnight fasting measured upto 24 hrs by LC-MS/MS analysis; format: ADME, organism-based; conditions: rat, in vivo; in short: as §1
[4] = Drug concentration in male Wistar Han rat at 10 mg/kg, po measured after 24 hrs by LC/MS analysis; format: ADME, organism-based; conditions: in vivo, read-out: Drug uptake; in short: as §1
[5] = AUC in male Wistar Han rats at 10 mg/kg, po administered post overnight fasting measured upto 24 hrs by LC-MS/MS analysis; format: ADME, organism-based; design: route oral, dose 10 mg/kg, time <=24; conditions: rat, in vivo; in short: as §1
[6] = Cmax in male Wistar Han rats at 10 mg/kg, po administered post overnight fasting measured upto 24 hrs by LC-MS/MS analysis; format: ADME, organism-based; design: route oral, dose 10 mg/kg, time <=24; conditions: rat, in vivo; in short: as §1
Huh-7 [7] = test: Inhibition of NS5A in Hepatitis C virus subtype 1a infected in human HuH7 cells assessed as reduction in viral replication by luciferase reporter gene assay; format: cell-based
In short: (§2)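 Transient replicon assay with GT1a-H77, GT1b-Con1 or chimeric replicons, electroporated into a Huh7-derived cell line. Percent inhibition of replication, read as a drop in luciferase signal, was calculated at each concentration to give EC90. Values are means of at least two experiments.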

[8] = system: T1, Nonstructural protein 5A (Hepatitis C virus), Q5L478 [Y93H]; test: Inhibition of NS5A Y93H mutant in Hepatitis C virus subtype 1a infected in human HuH7 cells assessed as reduction in viral replication by luciferase reporter gene assay; format: cell-based; conditions: Huh-7
T1 sequence (whole entry): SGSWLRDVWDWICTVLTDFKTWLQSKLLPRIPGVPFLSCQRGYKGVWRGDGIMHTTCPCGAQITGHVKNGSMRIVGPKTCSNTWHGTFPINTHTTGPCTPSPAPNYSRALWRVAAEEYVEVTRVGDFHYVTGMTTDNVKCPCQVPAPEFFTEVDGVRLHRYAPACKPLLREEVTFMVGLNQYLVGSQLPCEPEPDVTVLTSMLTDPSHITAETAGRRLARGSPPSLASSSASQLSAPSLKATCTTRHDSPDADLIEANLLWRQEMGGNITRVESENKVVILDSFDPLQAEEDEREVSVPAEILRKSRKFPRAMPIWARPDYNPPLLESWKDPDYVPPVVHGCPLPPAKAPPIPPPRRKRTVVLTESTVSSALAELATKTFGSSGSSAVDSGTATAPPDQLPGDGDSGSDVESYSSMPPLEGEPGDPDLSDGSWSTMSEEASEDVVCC
In short: (§3)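 NS5A resistance variants engineered into GT1a-H77 or GT1b-Con1 replicons. Each variant replicon is transfected transiently by electroporation into a Huh7-derived cell line. Percent inhibition is taken from the drop in luciferase signal at each compound concentration, and EC90 is calculated from these. Values are means of at least two experiments.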

[9] = system: Nonstructural protein 5A (Hepatitis C virus), Q5L478 [UNDEFINED MUTATION]; test: Inhibition of NS5A L31V mutant in Hepatitis C virus subtype 1a infected in human HuH7 cells assessed as reduction in viral replication by luciferase reporter gene assay; format: cell-based; conditions: Huh-7; in short: as §3
Huh-7 [10] = test: Inhibition of NS5A in Hepatitis C virus subtype 4a infected in human HuH7 cells assessed as reduction in viral replication by luciferase reporter gene assay; format: cell-based; in short: as §2
Huh-7 [11] = test: Inhibition of NS5A in Hepatitis C virus subtype 2b infected in human HuH7 cells assessed as reduction in viral replication by luciferase reporter gene assay; format: cell-based; in short: as §2
Huh-7 [12] = test: Inhibition of NS5A in Hepatitis C virus subtype 1b infected in human HuH7 cells assessed as reduction in viral replication by luciferase reporter gene assay; format: cell-based; in short: as §2
Huh-7 [13] = test: Inhibition of NS5A in Hepatitis C virus subtype 2a infected in human HuH7 cells assessed as reduction in viral replication by luciferase reporter gene assay; format: cell-based; in short: as §2
Huh-7 [14] = test: Inhibition of NS5A in Hepatitis C virus subtype 3a infected in human HuH7 cells assessed as reduction in viral replication by luciferase reporter gene assay; format: cell-based; in short: as §2
[15] = Selectivity ratio of EC90 for inhibition of NS5A in Hepatitis C virus subtype 4a infected in human HuH7 cells assessed as reduction in viral to EC90 for inhibition of NS5A in Hepatitis C virus subtype 1a; format: cell-based
In short: (§4)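 Fold shift calculated against the GT1a EC90, using EC90 values from the luciferase replicon assay in Huh7-derived cells.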

[16] = Selectivity ratio of EC90 for inhibition of NS5A Y93H mutant in Hepatitis C virus subtype 1a infected in human HuH7 cells assessed as reduction in viral to EC90 for inhibition of NS5A in Hepatitis C virus subtype 1a; format: cell-based
In short: (§5)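 Fold shift is calculated against the GT1a EC90. The variant EC90 comes from a transient replicon assay: the NS5A variant is introduced into a GT1a-H77 or GT1b-Con1 replicon and electroporated into Huh7-derived cells. The read-out is reduced luciferase signal. EC90s are means of at least two experiments.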

[17] = Selectivity ratio of EC90 for inhibition of NS5A in Hepatitis C virus subtype 2b infected in human HuH7 cells assessed as reduction in viral to EC90 for inhibition of NS5A in Hepatitis C virus subtype 1a; format: cell-based
[18] = Selectivity ratio of EC90 for inhibition of NS5A L31V mutant in Hepatitis C virus subtype 1a infected in human HuH7 cells assessed as reduction in viral to EC90 for inhibition of NS5A in Hepatitis C virus subtype 1a; format: cell-based; in short: as §5
[19] = Selectivity ratio of EC90 for inhibition of NS5A in Hepatitis C virus subtype 1b infected in human HuH7 cells assessed as reduction in viral to EC90 for inhibition of NS5A in Hepatitis C virus subtype 1a; format: cell-based; in short: as §4
[20] = Selectivity ratio of EC90 for inhibition of NS5A in Hepatitis C virus subtype 3a infected in human HuH7 cells assessed as reduction in viral to EC90 for inhibition of NS5A in Hepatitis C virus subtype 1a; format: cell-based

| Structure (SMILES) | clearance [1] [mL/min/kg] | bioavailability [2] [%] | half-life [3] [h] | concentration at 24 h [4] [nM] | AUC at 24 h [5] [µM·h] | Cmax [6] [nM] | EC90 (Huh-7 [7]) [nM] | EC90 [8] [nM] | EC90 [9] [nM] | EC90 (Huh-7 [10]) [nM] | EC90 (Huh-7 [11]) [nM] | EC90 (Huh-7 [12]) [nM] | EC90 (Huh-7 [13]) [nM] | EC90 (Huh-7 [14]) [nM] | Selectivity ratio [15] | Selectivity ratio [16] | Selectivity ratio [17] | Selectivity ratio [18] | Selectivity ratio [19] | Selectivity ratio [20] |
| --- | --- | --- | --- | --- | --- | --- | --- | --- | --- | --- | --- | --- | --- | --- | --- | --- | --- | --- | --- | --- |
| COC(=O)N[C@H](C(=O)N1CCC[C@H]1c1ncc(-c2cc(F)c3c(c2)OC(c2ccc4c(c2)OCCC4)n2c-3cc3cc(-c4cnc([C@@H]5CCCN5C(=O)[C@@H](NC(=O)OC)C(C)C)[nH]4)ccc32)[nH]1)C(C)C.O=C(O)C(F)(F)F.O=C(O)C(F)(F)F (some centres not stated) | 8 | 5 | 5.8 | 17 | 1.35 | 86 | – | – | – | – | – | – | – | – | – | – | – | – | – | – |
| COC(=O)N[C@H](C(=O)N1CCC[C@H]1c1ncc(-c2ccc3c(c2)OC(c2ccc(-c4ccccc4)cc2)n2c-3cc3cc(-c4cnc([C@@H]5CCCN5C(=O)[C@@H](NC(=O)OC)C(C)C)[nH]4)ccc32)[nH]1)C(C)C (mixture of isomers) | – | – | – | – | – | – | < 0.02 | 4.6 | < 2 | < 0.02 | 2.6 | < 0.02 | < 0.2 | < 0.2 | – | – | – | – | – | – |
| COC(=O)N[C@H](C(=O)N1CCC[C@H]1c1ncc(-c2cc(F)c3c(c2)OC(c2ccc4c(c2)OCC[C@H]4C)n2c-3cc3cc(-c4cnc([C@@H]5CCCN5C(=O)[C@@H](NC(=O)OC)C(C)C)[nH]4)ccc32)[nH]1)C(C)C (some centres not stated) | – | – | – | – | – | – | 0.004 | 0.2 | 0.007 | 0.003 | 0.2 | 0.002 | – | 0.006 | 1 | 50 | 50 | 2 | 1 | 2 |
| COC(=O)N[C@H](C(=O)N1CCC[C@H]1c1ncc(-c2cc(F)c3c(c2)OC(c2ccc4c(c2)OC(C)(C)C4)n2c-3cc3cc(-c4cnc([C@@H]5CCCN5C(=O)[C@@H](NC(=O)OC)C(C)C)[nH]4)ccc32)[nH]1)C(C)C.O=C(O)C(F)(F)F.O=C(O)C(F)(F)F (some centres not stated) | 7 | 3 | 8.4 | 9 | 0.71 | 58 | 0.003 | 0.2 | 0.02 | 0.003 | 0.5 | 0.004 | – | 0.005 | 1 | 67 | 167 | 7 | 1 | 2 |
| COC(=O)N[C@H](C(=O)N1CCC[C@H]1c1ncc(-c2cc(F)c3c(c2)OC(c2ccc4c(c2)OCC[C@@H]4C)n2c-3cc3cc(-c4cnc([C@@H]5CCCN5C(=O)[C@@H](NC(=O)OC)C(C)C)[nH]4)ccc32)[nH]1)C(C)C (some centres not stated) | – | – | – | – | – | – | 0.004 | 0.2 | 0.01 | 0.003 | 0.2 | 0.002 | – | 0.01 | 1 | 50 | 50 | 3 | 1 | 3 |
| COC(=O)N[C@H](C(=O)N1CCC[C@H]1c1ncc(-c2ccc3c(c2)OC(c2cccc(-c4ccccc4)c2)n2c-3cc3cc(-c4cnc([C@@H]5CCCN5C(=O)[C@@H](NC(=O)OC)C(C)C)[nH]4)ccc32)[nH]1)C(C)C (mixture of isomers) | – | – | – | – | – | – | 0.005 | 21 | 1 | 0.02 | 3.8 | 0.006 | 0.004 | 0.3 | – | – | – | – | – | – |

— ChEMBL document CHEMBL4715796, “Discovery of Chromane Containing Hepatitis C Virus (HCV) NS5A Inhibitors with Improved Potency against Resistance-Associated Variants” (J Med Chem, 2016)
